Reference: ChEMBL document CHEMBL1141963, “Ketene aminal-based lactam derivatives as a novel class of orally active FXa inhibitors” (Bioorg Med Chem Lett, 2005)

Assays:
Coagulation factor X [1] = biological target: T1, Coagulation factor X (Homo sapiens, UniProt P00742); assay: Inhibitory activity against human FXa
Target sequence in this assay (P00742 41-179 limits assumed): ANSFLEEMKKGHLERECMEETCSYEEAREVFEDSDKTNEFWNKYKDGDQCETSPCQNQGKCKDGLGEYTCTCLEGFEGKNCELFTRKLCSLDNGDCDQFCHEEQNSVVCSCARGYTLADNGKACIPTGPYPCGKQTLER
Target sequence in this assay (P00742 235-488 limits assumed): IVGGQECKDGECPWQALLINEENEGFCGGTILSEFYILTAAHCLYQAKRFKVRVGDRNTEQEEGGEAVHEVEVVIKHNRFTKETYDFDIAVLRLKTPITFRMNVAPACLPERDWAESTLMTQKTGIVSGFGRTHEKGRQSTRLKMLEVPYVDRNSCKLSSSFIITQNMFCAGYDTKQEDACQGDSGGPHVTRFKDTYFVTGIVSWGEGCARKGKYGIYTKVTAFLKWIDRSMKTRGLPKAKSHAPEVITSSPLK

Coagulation factor X [2] = biological target: T1, Coagulation factor X; assay: Anticoagulant potency in human plasma as measured by prothrombin time
Target sequence in this assay (P00742 whole entry, looked up): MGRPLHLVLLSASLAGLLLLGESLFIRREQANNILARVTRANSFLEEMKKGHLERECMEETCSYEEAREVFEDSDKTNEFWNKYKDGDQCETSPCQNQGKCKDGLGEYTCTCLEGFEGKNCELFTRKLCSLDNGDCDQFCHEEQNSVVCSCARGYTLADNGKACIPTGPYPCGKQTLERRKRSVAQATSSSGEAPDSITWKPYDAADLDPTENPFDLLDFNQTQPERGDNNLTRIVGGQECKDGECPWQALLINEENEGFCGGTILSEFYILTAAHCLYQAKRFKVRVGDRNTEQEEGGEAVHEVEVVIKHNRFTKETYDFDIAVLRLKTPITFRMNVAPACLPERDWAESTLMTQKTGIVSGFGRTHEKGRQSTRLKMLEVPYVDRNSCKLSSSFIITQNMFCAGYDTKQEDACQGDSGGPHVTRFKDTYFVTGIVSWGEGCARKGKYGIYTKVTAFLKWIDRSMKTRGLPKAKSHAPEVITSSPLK

[3] = Binding affinity to trypsin; design: species or system Homo sapiens
Outline: (§1)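 Human enzymes, each assayed against a low-molecular-weight synthetic substrate. Ki was calculated from IC50 assuming competitive inhibition, as Ki = IC50/(1 + [S]/Km), where [S] is the substrate concentration in the assay and Km the substrate's Michaelis constant. Values are averages of two independent determinations.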

Prothrombin = Prothrombin (Homo sapiens, UniProt P00734); assay: Binding affinity to thrombin; outline: as §1
Plasma kallikrein = Plasma kallikrein (Homo sapiens, UniProt P03952); assay: Binding affinity to plasma kallikrein; outline: as §1
Sequence of Plasma kallikrein (P03952 20-390 limits assumed): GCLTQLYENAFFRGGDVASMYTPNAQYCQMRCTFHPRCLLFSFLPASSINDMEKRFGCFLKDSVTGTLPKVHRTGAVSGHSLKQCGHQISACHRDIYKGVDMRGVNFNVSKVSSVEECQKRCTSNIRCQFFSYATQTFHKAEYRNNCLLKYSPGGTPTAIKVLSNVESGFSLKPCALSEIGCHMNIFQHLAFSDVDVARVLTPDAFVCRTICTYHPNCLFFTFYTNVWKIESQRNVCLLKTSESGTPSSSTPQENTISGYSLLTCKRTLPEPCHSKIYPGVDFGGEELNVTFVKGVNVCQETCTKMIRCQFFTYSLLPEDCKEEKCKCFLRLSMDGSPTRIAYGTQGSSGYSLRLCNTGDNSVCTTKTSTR
Sequence of Plasma kallikrein (P03952 391-638 limits assumed): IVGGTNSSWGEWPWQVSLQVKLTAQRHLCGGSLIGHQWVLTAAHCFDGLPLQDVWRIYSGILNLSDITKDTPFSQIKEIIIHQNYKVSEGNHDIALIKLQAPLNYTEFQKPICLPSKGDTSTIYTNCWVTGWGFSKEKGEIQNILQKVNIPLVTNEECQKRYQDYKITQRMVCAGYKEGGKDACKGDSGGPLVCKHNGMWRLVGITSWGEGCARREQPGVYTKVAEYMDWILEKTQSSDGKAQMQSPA

[4] = biological target: Urokinase-type plasminogen activator (Homo sapiens, UniProt P00749); assay: Binding affinity to urokinase; outline: as §1
Plasminogen = Plasminogen (Homo sapiens, UniProt P00747); assay: Binding affinity to plasmin; outline: as §1
Sequence of Plasminogen (P00747 97-580 limits assumed): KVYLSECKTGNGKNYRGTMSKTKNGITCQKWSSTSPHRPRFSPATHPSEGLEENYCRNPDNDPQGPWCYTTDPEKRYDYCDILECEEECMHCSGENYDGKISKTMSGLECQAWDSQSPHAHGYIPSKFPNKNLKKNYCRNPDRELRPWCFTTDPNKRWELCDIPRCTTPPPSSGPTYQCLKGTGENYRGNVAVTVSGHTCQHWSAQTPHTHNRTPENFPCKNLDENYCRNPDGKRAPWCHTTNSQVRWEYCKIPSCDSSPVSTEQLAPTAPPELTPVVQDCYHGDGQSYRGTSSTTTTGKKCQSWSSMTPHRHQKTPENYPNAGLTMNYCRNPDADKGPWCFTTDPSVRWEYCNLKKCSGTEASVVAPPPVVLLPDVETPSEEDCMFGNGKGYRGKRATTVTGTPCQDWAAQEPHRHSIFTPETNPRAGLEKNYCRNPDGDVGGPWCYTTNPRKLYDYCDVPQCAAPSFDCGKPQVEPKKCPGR
Sequence of Plasminogen (P00747 581-810 limits assumed): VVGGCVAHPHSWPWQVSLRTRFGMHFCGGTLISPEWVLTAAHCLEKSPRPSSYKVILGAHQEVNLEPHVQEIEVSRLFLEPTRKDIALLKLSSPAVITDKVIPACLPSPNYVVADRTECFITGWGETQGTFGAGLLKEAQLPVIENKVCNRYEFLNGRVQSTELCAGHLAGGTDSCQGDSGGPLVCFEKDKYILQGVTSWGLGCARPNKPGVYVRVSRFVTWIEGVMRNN

[5] = biological target: Tissue-type plasminogen activator (Homo sapiens, UniProt P00750); assay: Binding affinity to tPA; outline: as §1
Sequence of Tissue-type plasminogen activator (P00750 whole entry): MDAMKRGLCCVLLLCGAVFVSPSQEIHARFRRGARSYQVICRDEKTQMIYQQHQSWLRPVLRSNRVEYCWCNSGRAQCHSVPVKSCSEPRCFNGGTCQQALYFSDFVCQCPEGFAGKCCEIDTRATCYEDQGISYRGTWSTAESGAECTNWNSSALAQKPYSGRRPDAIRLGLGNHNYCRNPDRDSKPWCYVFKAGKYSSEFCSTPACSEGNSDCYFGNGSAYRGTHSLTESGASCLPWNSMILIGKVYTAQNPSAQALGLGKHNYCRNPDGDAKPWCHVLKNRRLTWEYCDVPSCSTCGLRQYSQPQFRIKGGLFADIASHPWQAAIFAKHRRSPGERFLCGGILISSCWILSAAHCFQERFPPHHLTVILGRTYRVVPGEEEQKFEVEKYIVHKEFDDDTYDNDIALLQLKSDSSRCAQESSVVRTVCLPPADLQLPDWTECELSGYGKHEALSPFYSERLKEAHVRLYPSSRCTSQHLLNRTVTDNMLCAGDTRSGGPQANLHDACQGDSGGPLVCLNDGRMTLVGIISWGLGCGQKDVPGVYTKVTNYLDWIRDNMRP

[6] = biological target: Vitamin K-dependent protein C (Homo sapiens, UniProt P04070); assay: Binding affinity to activated protein C; outline: as §1
Sequence of Vitamin K-dependent protein C (P04070 43-197 limits assumed): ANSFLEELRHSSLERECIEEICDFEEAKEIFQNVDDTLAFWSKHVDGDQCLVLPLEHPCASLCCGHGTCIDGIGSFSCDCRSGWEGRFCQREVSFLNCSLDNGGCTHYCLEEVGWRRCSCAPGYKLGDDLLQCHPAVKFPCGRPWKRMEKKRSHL
Sequence of Vitamin K-dependent protein C (P04070 212-461 limits assumed): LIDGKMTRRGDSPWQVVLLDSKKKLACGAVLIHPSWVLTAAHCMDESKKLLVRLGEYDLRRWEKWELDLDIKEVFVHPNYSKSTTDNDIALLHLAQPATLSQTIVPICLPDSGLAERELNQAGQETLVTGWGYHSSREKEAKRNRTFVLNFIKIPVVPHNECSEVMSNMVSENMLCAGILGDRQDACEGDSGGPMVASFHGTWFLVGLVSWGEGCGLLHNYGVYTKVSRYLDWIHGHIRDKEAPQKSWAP

Coagulation factor IX = Coagulation factor IX (Homo sapiens, UniProt P00740); assay: Binding affinity to factor IXa; outline: as §1
Sequence of Coagulation factor IX (P00740 47-191 limits assumed): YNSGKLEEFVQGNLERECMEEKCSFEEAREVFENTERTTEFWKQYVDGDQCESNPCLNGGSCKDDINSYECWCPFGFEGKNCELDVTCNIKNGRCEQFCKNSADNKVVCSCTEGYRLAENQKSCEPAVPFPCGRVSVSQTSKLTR
Sequence of Coagulation factor IX (P00740 227-461 limits assumed): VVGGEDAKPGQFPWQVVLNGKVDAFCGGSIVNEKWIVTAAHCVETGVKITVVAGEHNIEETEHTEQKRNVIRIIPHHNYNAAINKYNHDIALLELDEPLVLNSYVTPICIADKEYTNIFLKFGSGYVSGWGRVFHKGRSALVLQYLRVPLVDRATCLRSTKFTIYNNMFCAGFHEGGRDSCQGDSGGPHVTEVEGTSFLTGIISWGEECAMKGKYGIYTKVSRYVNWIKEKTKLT

Coagulation factor VII = biological target: T2, Coagulation factor VII (Homo sapiens, UniProt P08709); assay: Binding affinity to factor VIIa; outline: as §1
T2 sequence (P08709 whole entry): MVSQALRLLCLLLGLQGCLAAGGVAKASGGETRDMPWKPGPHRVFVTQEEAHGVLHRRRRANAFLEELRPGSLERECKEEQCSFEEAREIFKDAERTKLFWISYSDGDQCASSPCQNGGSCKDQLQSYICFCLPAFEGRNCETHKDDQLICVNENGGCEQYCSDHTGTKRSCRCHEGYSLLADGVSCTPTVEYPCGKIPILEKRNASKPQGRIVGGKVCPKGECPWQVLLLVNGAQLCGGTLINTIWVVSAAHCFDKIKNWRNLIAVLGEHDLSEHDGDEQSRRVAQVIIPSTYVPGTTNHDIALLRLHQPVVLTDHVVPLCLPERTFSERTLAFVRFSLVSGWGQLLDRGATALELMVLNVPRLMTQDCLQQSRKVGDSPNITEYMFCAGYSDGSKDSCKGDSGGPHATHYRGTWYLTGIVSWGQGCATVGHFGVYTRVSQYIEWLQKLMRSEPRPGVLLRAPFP

Chymotrypsinogen B = Chymotrypsinogen B (Homo sapiens, UniProt P17538); assay: Binding affinity to chymotrypsin; outline: as §1
Sequence of Chymotrypsinogen B (P17538 34-164 limits assumed, other chains not shown): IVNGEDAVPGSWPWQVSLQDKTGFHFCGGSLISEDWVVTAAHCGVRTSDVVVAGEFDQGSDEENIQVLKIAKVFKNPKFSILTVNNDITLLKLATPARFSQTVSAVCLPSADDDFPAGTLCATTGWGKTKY
Sequence of Chymotrypsinogen B (P17538 167-263 limits assumed, other chains not shown): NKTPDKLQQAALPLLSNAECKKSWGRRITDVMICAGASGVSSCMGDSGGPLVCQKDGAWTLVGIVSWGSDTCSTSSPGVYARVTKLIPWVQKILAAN

IC50 (Coagulation factor X [1]) | 2PT (Coagulation factor X [2]) | SMILES | other results
0.01 µM | 31 µM | Cc1cc2cc(NC(/C=C(\O)c3nccs3)=N/[C@H]3CCCCN(CC(=O)N4CCCC4)C3=O)ccc2o1 | –
2.1 µM | – | CN(C)c1cccc(N/C(=C\[N+](=O)[O-])N[C@H]2CCCCN(CC(=O)N3CCCC3)C2=O)c1 | –
0.647 µM | – | Cc1cc2cc(N/C(N[C@H]3CCCCN(CC(=O)N4CCCC4)C3=O)=C(/C#N)S(=O)(=O)C(C)C)ccc2o1 | –
1.5 µM | – | O=C(CN1CCCC[C@H](N/C(=C/[N+](=O)[O-])Nc2ccc3c(c2)CCO3)C1=O)N1CCCC1 | –
0.046 µM | 24 µM | Cc1cc2cc(N/C(N[C@H]3CCCCN(CC(=O)N4CCCC4)C3=O)=C(/C#N)S(C)(=O)=O)ccc2o1 | –
0.013 µM | 62 µM | Cc1cc2cc(NC(=N/[C@H]3CCCCN(CC(=O)N4CCCC4)C3=O)/C(C#N)=C(\O)c3ccc(Cl)cc3)ccc2o1 | –
0.013 µM | 7 µM | Cc1cc2cc(N/C(N[C@H]3CCCCN(CC(=O)N4CCCC4)C3=O)=C(/C#N)C(=O)NC(N)=O)ccc2o1 | –
0.01 µM | 10 µM | Cc1cc2cc(NC(=N/[C@H]3CCCCN(CC(=O)N4CCCC4)C3=O)/C(C#N)=C(\O)OCCCCO)ccc2o1 | Ki (Coagulation factor X [1]): 0.012 µM; Ki [3]: > 5 µM; Ki (Prothrombin): 6.3 µM; Ki (Plasma kallikrein): > 19.4 µM; Ki [4]: > 14 µM; Ki (Plasminogen): > 22 µM; Ki [5]: 16 µM; Ki [6]: > 21.5 µM; Ki (Coagulation factor IX): > 10 µM; Ki (Coagulation factor VII): > 55 µM; Ki (Chymotrypsinogen B): 9.42 µM
6.7 µM | – | COc1cccc(N/C(=C\[N+](=O)[O-])N[C@H]2CCCCN(CC(=O)N3CCCC3)C2=O)c1 | –
0.057 µM | 60 µM | Cc1cc2cc(NC(=N/[C@H]3CCCCN(CC(=O)N4CCCC4)C3=O)/C(C#N)=C(\O)OC(C)(C)C)ccc2o1 | –
16.5 µM | – | O=C(CN1CCCC[C@H](N/C(=C/[N+](=O)[O-])Nc2ccccc2)C1=O)N1CCCC1 | –
0.539 µM | – | O=C(CN1CCCC[C@H](N/C(=C/[N+](=O)[O-])Nc2ccc3occc3c2)C1=O)N1CCCC1 | –
0.013 µM | 36 µM | COc1ccc(/C(O)=C(C#N)/C(=N\[C@H]2CCCCN(CC(=O)N3CCCC3)C2=O)Nc2ccc3oc(C)cc3c2)cc1 | –
> 34 µM | – | CN(C)c1ccc(N/C(=C\[N+](=O)[O-])N[C@H]2CCCCN(CC(=O)N3CCCC3)C2=O)cc1 | –
0.024 µM | 31 µM | CCO/C(O)=C(C#N)/C(=N\[C@H]1CCCCN(CC(=O)N2CCCC2)C1=O)Nc1ccc2oc(C)cc2c1 | –
3.4 µM | – | COc1ccc(N/C(=C\[N+](=O)[O-])N[C@H]2CCCCN(CC(=O)N3CCCC3)C2=O)cc1C | –
0.017 µM | 13 µM | Cc1cc2cc(N/C(N[C@H]3CCCCN(CC(=O)N4CCCC4)C3=O)=C(/C#N)C(N)=O)ccc2o1 | –
3.1 µM | – | COc1ccc(N/C(=C\[N+](=O)[O-])N[C@H]2CCCCN(CC(=O)N3CCCC3)C2=O)cc1 | –
1 µM | – | O=C(CN1CCCC[C@H](N/C(=C/[N+](=O)[O-])Nc2ccc3ccccc3c2)C1=O)N1CCCC1 | –
0.051 µM | – | Cc1cc2cc(N/C(=C\[N+](=O)[O-])N[C@H]3CCCCN(CC(=O)N4CCCC4)C3=O)ccc2o1 | –
0.057 µM | 21 µM | Cc1cc2cc(N/C(N[C@H]3CCCCN(CC(=O)N4CCCC4)C3=O)=C(/C#N)C(=O)N3CCC(C)CC3)ccc2o1 | –
> 34 µM | – | Cc1ccc(N/C(=C\[N+](=O)[O-])N[C@H]2CCCCN(CC(=O)N3CCCC3)C2=O)cc1 | –

SMILES | IC50 (Coagulation factor X [1]) | 2PT (Coagulation factor X [2]) | other results
CCOP(=O)(OCC)/C(C#N)=C(\Nc1ccc2oc(C)cc2c1)N[C@H]1CCCCN(CC(=O)N2CCCC2)C1=O | 0.658 µM | > 60 µM | –
